As a reminder, the inhibition is the relative decrease from the control value, in per cent.

Each structure is given as a SMILES string. pIC50: −log10 of the molar value.

In assay [1] the target is T1, Dihydrofolate reductase (Rattus norvegicus, UniProt Q920D2).
T1 sequence (Q920D2 whole entry): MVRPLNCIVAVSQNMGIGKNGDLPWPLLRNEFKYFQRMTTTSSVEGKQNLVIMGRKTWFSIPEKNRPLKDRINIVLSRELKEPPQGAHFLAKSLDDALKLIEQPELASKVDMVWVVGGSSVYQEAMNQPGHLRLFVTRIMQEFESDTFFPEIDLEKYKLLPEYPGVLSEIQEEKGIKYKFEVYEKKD
Put plainly: Inhibition of rat liver Dihydrofolate reductase. The settings on record: read-out: I50.

Assay [2] relates to Streptococcus pyogenes. Put plainly: Antimicrobial activity against streptococcus pyogenes CN10 in mice in experiment 3. The assay is classed as functional, Mus musculus.
The test system of assay [3] is Mus musculus. The assay can be described thus: Concentration of compound in serum of mouse 10 min after oral administration of 2 mg dose. The assay is classed as functional, organism-based. In outline: (§1)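 Single po dose (10 or 2 mg per mouse) to groups of three mice (18–20 g); ~0.2 mL blood drawn from supraorbital plexus at 10–360 min and pooled; serum drug level assayed microbiologically with Bacillus pumilus as test organism. Half-life calculated from curve slopes once compound apparently evenly distributed.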

For assay [4], the system named is Mus musculus. Put plainly: Concentration of compound in serum of mouse 90 min after oral administration of 2 mg dose. The format is functional, organism-based. In a few lines: as §1
Assay [5] relates to Streptococcus pyogenes. Put plainly: Antimicrobial activity against streptococcus pyogenes CN10 in mice in experiment 1. The format is functional, Mus musculus.
Assay [6] has as its system Mus musculus. The assay can be described thus: Concentration of compound in serum of mouse 30 min after oral administration of 10 mg dose. The format is functional, organism-based. In outline:
as §1

Assay [7] concerns Klebsiella pneumoniae. Put plainly: Antimicrobial activity against Klebsiella pneumoniae CN3632 in mice in experiment 3. The format is functional, Mus musculus.
In assay [8] the test system is Mus musculus. Put plainly: Concentration of compound in serum of mouse 10 min after oral administration of 10 mg dose. The assay is classed as functional, organism-based. In outline:
as §1

Assay [9] deals with Escherichia coli. The assay can be described thus: Antimicrobial activity against Escherichia coli CN348 in mice in experiment 1. The assay is classed as functional, Mus musculus.
Assay [10] has as its system Mus musculus. Put plainly: Half-life in serum of mice after oral administration of 10 mg dose. The format is functional, organism-based. In outline: as §1
Assay [11] concerns Staphylococcus aureus. The assay can be described thus: Antimicrobial activity against Staphylococcus aureus CN491 in mice in experiment 1. The format is functional, Mus musculus.
Assay [12] has as its system Proteus vulgaris. Put plainly: Antimicrobial activity against Proteus vulgaris CN329 in mice in experiment 1. The assay is classed as functional, Mus musculus.
Assay [13] deals with Mus musculus. The assay can be described thus: Concentration of compound in serum of mouse 180 min after oral administration of 10 mg dose. The assay is classed as functional, organism-based. In outline: as §1
Assay [14] deals with Mus musculus. The assay can be described thus: Concentration of compound in serum of mouse 180 min after oral administration of 2 mg dose. The format is functional, organism-based. In a few lines:
as §1

Assay [15] concerns Proteus vulgaris. The assay can be described thus: Antimicrobial activity against Proteus vulgaris CN329 in mice in experiment 2. The assay is classed as functional, Mus musculus.
Assay [16] relates to Mus musculus. Put plainly: Concentration of compound in serum of mouse 90 min after oral administration of 10 mg dose. The format is functional, organism-based. In a few lines: as §1
Assay [17] has as its system Escherichia coli. The assay can be described thus: Antimicrobial activity against Escherichia coli CN348 in mice in experiment 3. The format is functional, Mus musculus.
The subject of assay [18] is Escherichia coli. The assay can be described thus: Antimicrobial activity against Escherichia coli CN348 in mice in experiment 2. The assay is classed as functional, Mus musculus.
In assay [19] the test system is Mus musculus. Put plainly: Concentration of compound in serum of mouse 360 min after oral administration of 2 mg dose. The format is functional, organism-based. In outline:
as §1

In assay [20] the test system is Klebsiella pneumoniae. Put plainly: Antimicrobial activity against Klebsiella pneumoniae CN3632 in mice in experiment 1. The format is functional, Mus musculus.
In assay [21] the test system is Streptococcus pyogenes. The assay can be described thus: Antimicrobial activity against streptococcus pyogenes CN10 in mice in experiment 2. The assay is classed as functional, Mus musculus.
Assay [22] relates to Mus musculus. The assay can be described thus: Concentration of compound in serum of mouse 360 min after oral administration of 10 mg dose. The assay is classed as functional, organism-based. In outline: as §1
In assay [23] the test system is Staphylococcus aureus. Put plainly: Antimicrobial activity against Staphylococcus aureus CN491 in mice in experiment 2. The assay is classed as functional, Mus musculus.
Assay [24] concerns Staphylococcus aureus. Put plainly: Antimicrobial activity against Staphylococcus aureus CN491 in mice in experiment 3. The assay is classed as functional, Mus musculus.
For assay [25], the system named is Mus musculus. The assay can be described thus: Half-life in serum of mice after oral administration of 2 mg dose. The format is functional, organism-based. In outline:
as §1

The target of assay [26] is T1, Dihydrofolate reductase. The assay can be described thus: Compound was tested for inhibitory activity against Dihydrofolate Reductase(DHFR) of rat liver. The settings on record: read-out: I50.
Assay [27] relates to Klebsiella pneumoniae. Put plainly: Antimicrobial activity against Klebsiella pneumoniae CN3632 in mice in experiment 2. The format is functional, Mus musculus.
Assay [28] concerns Mus musculus. The assay can be described thus: Concentration of compound in serum of mouse 30 min after oral administration of 2 mg dose. The assay is classed as functional, organism-based. In a few lines:
as §1

Another assay has as its system Oryctolagus cuniculus. Put plainly: Peak serum concentration reached within 1 hr of administration of 5 mg/kg oral dose. More on the design: dose 5 mg/kg. The format is functional, organism-based.
The target in assay [29] is T2, Dihydrofolate reductase (Rattus norvegicus) (UniProt Q920D2).
T2 sequence (whole entry): T1 sequence (Q920D2 whole entry)
Put plainly: PCompound was tested for inhibitory activity against Dihydrofolate reductase of rat liver at 40000 M.

In assay [30] the target is T2, Dihydrofolate reductase (Rattus norvegicus). Put plainly: Compound was tested for inhibitory activity against Dihydrofolate reductase of rat liver at 2000 M.
The target in assay [31] is T1, Dihydrofolate reductase. Put plainly: Compound was tested for inhibitory activity against Dihydrofolate Reductase of rat liver. The settings on record: read-out: I50.
The target of assay [32] is T2, Dihydrofolate reductase (Rattus norvegicus). Put plainly: Percent inhibition of compound against Dihydrofolate Reductase of rat liver at 16000 M.
Assay [33] has the same target. The assay can be described thus: Compound was tested for inhibitory activity against Dihydrofolate reductase of rat liver at 29000 M.
For assay [34] the target is unchanged. The assay can be described thus: Compound was tested for inhibitory activity against Dihydrofolate reductase of rat liver at 40000 M.
Assay [35] concerns the target T3, Dihydrofolate reductase (Escherichia coli, UniProt P0ABQ4).
T3 sequence (P0ABQ4 whole entry): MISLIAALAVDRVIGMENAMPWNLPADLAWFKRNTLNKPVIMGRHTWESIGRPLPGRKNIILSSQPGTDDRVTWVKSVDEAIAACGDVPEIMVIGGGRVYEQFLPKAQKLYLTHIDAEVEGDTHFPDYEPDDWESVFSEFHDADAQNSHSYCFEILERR
Put plainly: Compound was tested for inhibitory activity against Dihydrofolate reductase of E. coli; Value ranges from 0.5-0.7M. The settings on record: read-out: I50.

Regarding `COc1cc(Cc2cnc(N)nc2N)cc(OC)c1OCCCCCCN`, the pIC50 on Dihydrofolate reductase [1] is 3.25.

In the case of `COc1cc(Cc2cnc(N)nc2N)cc(OC)c1OCCCCCC(=O)O`, the pIC50 on Dihydrofolate reductase [1] is 3.53.

`C=CCOc1c(OC)cc(Cc2cnc(N)nc2N)cc1OC`: the ED50 was 5.1 mg mouse-1 with Streptococcus pyogenes [2]; 12 mg mouse-1 in the assay with Streptococcus pyogenes [5]; more than 10 mg mouse-1 in the assay on Klebsiella pneumoniae [7]; 7.5 mg mouse-1 with Escherichia coli [9]; 2.5 mg mouse-1 in the assay on Staphylococcus aureus [11]; 10 mg mouse-1 with Proteus vulgaris [12]. The ED50 is reported as more than 10 mg mouse-1 with Proteus vulgaris [15]; more than 10 mg mouse-1 in the assay on Escherichia coli [17]; 11 mg mouse-1 with Escherichia coli [18]; 4.6 mg mouse-1 in the assay on Klebsiella pneumoniae [20]; 4.3 mg mouse-1 in the assay on Streptococcus pyogenes [21]; more than 10 mg mouse-1 in the assay with Staphylococcus aureus [23]. The ED50 in the assay with Staphylococcus aureus [24] was 8.1 mg mouse-1; in the assay with Klebsiella pneumoniae [27], 10 mg mouse-1. Besides, the Concentration with Mus musculus [3] was determined as 18 µg/mL; with Mus musculus [4], 1 µg/mL; in the assay with Mus musculus [6], 59 µg/mL; in the assay with Mus musculus [8] it was 84 µg/mL; in the assay on Mus musculus [13] it was 27 µg/mL; in the assay with Mus musculus [14] it was 0.26 µg/mL. For the same compound, the Concentration with Mus musculus [16] is 51 µg/mL; in the assay on Mus musculus [19], less than 0.1 µg/mL; in the assay on Mus musculus [22], 2.8 µg/mL. Moreover, the T1/2 in the assay with Mus musculus [10] stood at 1.1 h; with Mus musculus [25], 0.35 h. Moreover, the pIC50 at Dihydrofolate reductase [26] was 3.32.

Consider `COc1cc(COc2c(OC)cc(Cc3cnc(N)nc3N)cc2OC)cc(OC)c1OC`, for which the pIC50 at Dihydrofolate reductase [1] was 4.82.

Take `COc1cc(Cc2cnc(N)nc2N)cc(OC)c1OCCCCl`: the ED50 with Streptococcus pyogenes [2] is 7.2 mg mouse-1; in the assay with Klebsiella pneumoniae [7], more than 10 mg mouse-1; in the assay on Escherichia coli [9] it was 6.2 mg mouse-1; with Staphylococcus aureus [11], 2.1 mg mouse-1; in the assay with Proteus vulgaris [12], 8.2 mg mouse-1; with Proteus vulgaris [15] it was more than 10 mg mouse-1. Also, the ED50 with Escherichia coli [17] is more than 10 mg mouse-1; with Escherichia coli [18], 9.4 mg mouse-1; with Klebsiella pneumoniae [20], 1 mg mouse-1; in the assay with Streptococcus pyogenes [21], 3.3 mg mouse-1; with Staphylococcus aureus [23] it was more than 10 mg mouse-1; in the assay with Staphylococcus aureus [24], 7.1 mg mouse-1. Moreover, the Concentration in the assay with Mus musculus [3] is 7 µg/mL; with Mus musculus [4], 1.3 µg/mL; in the assay with Mus musculus [6] it was 31 µg/mL; in the assay on Mus musculus [8], 41 µg/mL; in the assay with Mus musculus [13], 15 µg/mL; in the assay with Mus musculus [14], 0.7 µg/mL. For the same compound, the Concentration in the assay on Mus musculus [16] stood at 26 µg/mL; in the assay with Mus musculus [19] it was 0.24 µg/mL; in the assay with Mus musculus [22], 7 µg/mL; with Mus musculus [28], 2.9 µg/mL. Also, the values for the T1/2 in the assay with Mus musculus [10] and with Mus musculus [25] were 2.4 h and 1.9 h, respectively. Besides, at Dihydrofolate reductase [1], the pIC50 is 3.60.

In turn, `COCCOc1c(OC)cc(Cc2cnc(N)nc2N)cc1OC` showed a Concentration in the assay with Oryctolagus cuniculus of 2 µg/mL. In assay [29], this compound had an inhibition of 16%.

Turning to `COc1cc(Cc2cnc(N)nc2N)cc(OC)c1OCc1ccc([N+](=O)[O-])cc1`, the inhibition in [30] is 23%.

Consider `CCCOc1c(OC)cc(Cc2cnc(N)nc2N)cc1OC`, for which the pIC50 at Dihydrofolate reductase [31] was 3.60.

In [32], `COc1cc(Cc2cnc(N)nc2N)cc(OC)c1OCC1CO1` (centres undefined) showed an inhibition of 23%.

`COc1cc(Cc2cnc(N)nc2N)cc(OC)c1C`: the pIC50 on Dihydrofolate reductase [1] was 3.92.

In assay [33], `COc1cc(Cc2cnc(N)nc2N)cc(OC)c1Oc1ccc(NC(=O)CBr)cc1` registered an inhibition of 37%.

Turning to `CCCCCCOc1c(OC)cc(Cc2cnc(N)nc2N)cc1OC`, the pIC50 at Dihydrofolate reductase [1] was 3.70.

Compound `COc1cc(Cc2cnc(N)nc2N)cc(OC)c1OCCCN1CCCCC1` came in with an inhibition in assay [34] of 20%.

`COc1cc(Cc2cnc(N)nc2N)cc(OC)c1OCCCCN1C(=O)c2ccccc2C1=O`: the pIC50 on Dihydrofolate reductase [1] is 4.27.

`COc1cc(Cc2cnc(N)nc2N)cc(OC)c1OCCN1CCOCC1`: the pIC50 on Dihydrofolate reductase [1] was less than 3.36.

In the case of `COc1cc(Cc2cnc(N)nc2N)cc(OC)c1OCc1ccccc1`, at Dihydrofolate reductase [1], the pIC50 was 4.33.

`COc1cc(Cc2cnc(N)nc2N)cc(OC)c1OCCCN1C(=O)c2ccccc2C1=O`: the pIC50 at Dihydrofolate reductase [1] was 4.16.

With `CCOc1c(OC)cc(Cc2cnc(N)nc2N)cc1OC`, the pIC50 on Dihydrofolate reductase [31] was 3.21; on Dihydrofolate reductase [35] it was 8.12.

The values above are taken from ChEMBL document CHEMBL1121680, “2,4-Diamino-5-benzylpyrimidines and analogues as antibacterial agents. 5. 3',5'-Dimethoxy-4'-substituted-benzyl analogues of trimethoprim” (J Med Chem, 1981).
